Test results: ChEMBL document CHEMBL5247599, “New β-arylchalcogeno amines with procognitive properties targeting Carbonic Anhydrases and Monoamine Oxidases” (Eur J Med Chem, 2022)
The source made the active and inactive calls. No cut-off for these calls is given here.

How the values were obtained:
[1] = tested on: Mus musculus; experiment: Pro-cognitive activity in C57Bl6 mouse assessed as attenuation of long-term memory deficit by measuring increase in exploration time for novel juvenile by measuring discrimination index at 50 nmol/uL, icv measured after 48 hrs by novel object recognition test; format: functional
In short: (§1)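 Social recognition in adult male C57Bl6 mice with intracerebroventricular cannulae. Habituation was 10 min with two empty cups. Twenty-four hours later, a novel 3–4-week-old juvenile was placed under one cup for 10 min of exploration, followed immediately by a 5 µL infusion at 1 µL/min. Retention 48 h later offered familiar versus novel juvenile, scoring snout-to-cup contact. DI = (tN−tF)/(tN+tF).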

[2] = tested on: Mus musculus; experiment: Pro-cognitive activity in C57Bl6 mouse assessed as attenuation of long-term memory deficit by measuring increase in exploration time for novel juvenile by measuring discrimination index at 25 nmol/uL, icv measured after 48 hrs by novel object recognition test; format: functional; in short: as §1
[3] = molecular target: Carbonic anhydrase 5A, mitochondrial (Homo sapiens) (UniProt P35218); experiment: Binding affinity to human CA5a by phenol red dye based stopped flow CO2 hydration assay; conditions: filed as activator
Chain of Carbonic anhydrase 5A, mitochondrial (Homo sapiens) (P35218 whole entry, canonical isoform): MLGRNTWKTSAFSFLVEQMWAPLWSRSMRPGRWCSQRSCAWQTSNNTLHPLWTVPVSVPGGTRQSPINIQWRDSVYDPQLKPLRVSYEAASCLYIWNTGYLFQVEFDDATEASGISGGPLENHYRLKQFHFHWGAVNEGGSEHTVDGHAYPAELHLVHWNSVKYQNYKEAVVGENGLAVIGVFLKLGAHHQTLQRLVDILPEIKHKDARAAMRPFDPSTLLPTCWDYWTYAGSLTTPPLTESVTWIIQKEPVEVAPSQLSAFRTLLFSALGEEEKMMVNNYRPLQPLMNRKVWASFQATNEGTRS
In short: (§2)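 Purified recombinant human CA isoforms. CA-catalysed CO2 hydration was followed by stopped-flow with phenol red at 557 nm, taking initial rates over 10–100 s from at least six traces of the first 5–10% of reaction. Uncatalysed rates were subtracted. Activator stocks were 0.1 mM in deionised water, diluted down to 0.1 nM in assay buffer. K_A came from non-linear least-squares Michaelis–Menten fitting.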

[4] = Toxicity in C57Bl6 mouse assessed as reduction in distance travel at 50 nmol/uL administered directly into lateral ventricle by open field test; conditions: in vivo, icv_or_intrathecal
In short: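 Cannulated adult male C57Bl6 mice were placed in a 60×70 cm open-field arena 30 min after a 5 µL lateral-ventricle infusion. Total distance travelled over a 5-min session was recorded by overhead video tracking.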

[5] = molecular target: Carbonic anhydrase 2 (Homo sapiens) (UniProt P00918); experiment: Binding affinity to human CA2 by phenol red dye based stopped flow CO2 hydration assay; in short: as §2
[6] = tested on: Mus musculus; experiment: Pro-cognitive activity in C57Bl6 mouse assessed as attenuation of long-term memory deficit by measuring increase in exploration time for novel object at 50 nmol/uL, icv measured after 24 hrs by novel object recognition test; format: functional, organism-based
In short: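 Male adult C57Bl6 mice (8–9 weeks), lateral-ventricle cannula implanted one week before. 10-min habituation to empty open-field arena; 24 h later, 5-min acquisition with two identical objects, followed immediately by 5 µL i.c.v. infusion at 1 µL/min. 5-min retention test 24 h after acquisition with one familiar and one novel object; percentage exploration time per object, two-way ANOVA with Bonferroni.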

[7] = molecular target: Carbonic anhydrase 3 (Homo sapiens) (UniProt P07451); experiment: Binding affinity to human CA3 by phenol red dye based stopped flow CO2 hydration assay; conditions: filed as activator; in short: as §2
Chain of Carbonic anhydrase 3 (Homo sapiens) (P07451 whole entry): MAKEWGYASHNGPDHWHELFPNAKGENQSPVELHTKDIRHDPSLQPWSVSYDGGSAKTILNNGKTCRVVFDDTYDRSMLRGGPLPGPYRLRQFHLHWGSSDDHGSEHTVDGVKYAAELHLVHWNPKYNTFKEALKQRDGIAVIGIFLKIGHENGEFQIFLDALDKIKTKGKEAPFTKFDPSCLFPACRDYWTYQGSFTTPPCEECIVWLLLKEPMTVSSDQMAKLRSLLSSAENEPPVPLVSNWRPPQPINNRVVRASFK

Ka [3]: 12.4 µM
Ka [5]: > 100 µM
Ka [7]: 26.8 µM
Structure (SMILES): CC(N)CSc1ccccc1 (configuration not stated)
Activity_index [1]: 0.138
Activity_index [2]: 0.038
Activity [4]: Non-Toxic
Activity [6]: Active
